# PubChem BioAssay
# Values without a mark were called inactive. Records with an inconclusive call do not appear. Activity calls are given as the source filed them.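 The calls were made as follows, unless noted: active = viability increase at or above a cutoff of the median across tested compounds plus 3 SD (cut at about 8.5% in these data, passing the limit was not always enough); inconclusive = some gains above the cutoff, reason not given; inactive = the rest.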
# Experiments:
# [1] = S. cerevisiae growth inhibition in permissive medium (OD615), pilot counter-assay for S. cerevisiae lifespan shortening project, permissive growth control (AID 705;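 active = growth inhibition above 25% in both replicates, a cutoff set 3 SD above the mean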); conditions: OD615, 24 h, at 10 µM, hits give high values
# Procedure, shortened: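 assay system = Saccharomyces cerevisiae strain carrying genetically modified DeaD replicative-lifespan system | medium = SC raffinose/galactose permissive medium | dosing = 10 µM single dose, 0.25% DMSO | schedule = 24 h compound exposure at 30 °C after 4 h pre-growth | measured by = OD at 615 nm | read-out basis = growth inhibition from lowered OD615 after 24 h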
# [2] = S. cerevisiae growth inhibition in restrictive medium, OD615, pilot screen, restrictive growth control, yeast lifespan reduction project (AID 706;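 active = growth inhibition above a set limit, 3 SD over mean compound inhibition, in both replicates, cut at about 43% in these data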;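 also: modified DeaD lifespan yeast strain shifted to restrictive glucose medium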); conditions: OD615, 48 h, at 10 µM, hits give high values
# Procedure, shortened: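 Buffer or medium: CSMM-D glucose medium. Material: genetically modified Saccharomyces cerevisiae, DeaD replicative lifespan assay strain. Times: 48 h compound exposure at 30 °C. Measured by: optical density at 615 nm.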
# [3] = doxorubicin toxicity protection in MRP-1 cells – H69AR cells, CellTiter-Glo, duplicate, MRP-1 activator project, pilot screen (AID 807); conditions: H69AR viability with doxorubicin, CellTiter-Glo luminescence; at 10 µM; hits give high values;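 also: compound pretreatment 18-22 h then 72 h combined with doxorubicin; 0% = doxorubicin alone and 100% = vehicle without doxorubicin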
# [4] = viability of HCT116 without oncogenic beta-catenin – human colon tumor cells, pilot screen (AID 823;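 active = cell viability at or below a set limit in both duplicate runs, the limit being the all-compound median minus 4 SD, cut at about 23% in these data, passing the limit was not always enough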;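 also: 0% = wells killed by 20 µM Hyamine and 100% = untreated DMSO cell wells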); conditions: HCT116 beta-catenin knockout viability, CellTiter-Glo, 60 h; at 10 µM; hits give low values
# [5] = viability of PTEN-null HCT116 cells – cell-based, HCT116 clonal line, CellTiter-Glo, pilot screen (AID 824;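 active = viability at or below 27.92% in each of two runs, the all-compound median minus 4 SD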;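 also: 0% = 20 µM Hyamine control and 100% = vehicle cell control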); conditions: HCT116 PTEN-deleted viability, 60 h, at 10 µM, hits give low values
# [6] = RAM pathway blockade in budding yeast – dse1pr::URA3 reporter, 5-FOA selection, pilot screen (AID 869;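 active = inhibition over a set limit, the all-compound mean plus 3 SD, in both replicate runs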;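 also: 0% = DMSO wells with no growth and 100% = 10 µM 1-NA-PP1 with full growth; RAM network block rescues cells from 5-FOA so hits raise OD615 growth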); conditions: S. cerevisiae dse1pr::URA3 5-FOA growth, OD615, 2 d; at 10 µM; hits give high values; strain carries analog-sensitive mutant Cbk1 kinase
# [7] = RAM signaling pathway blockade in yeast – S. cerevisiae, Pdr1DBD-CYC8 efflux-inhibited sensitized strain, primary screen (AID 1298;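 active = RAM network inhibition above 8.4% in each of two replicates, 3 SD over the compound average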;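 also: 0% = DMSO untreated cells without growth and 100% = 10 µM 1-NA-PP1 full growth; higher means more yeast growth rescued from 5-FOA killing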); conditions: S. cerevisiae cbk1-as DSE1-URA3 strain, 5-FOA growth OD615, 2 d; at 50 µM; hits give high values
SMILES,growth inhibition [1] [%],growth inhibition [2],viability increase [3] [%],viability [4] [%],viability [5] [%],inhibition [6],RAM network inhibition [7] [%]
COc1ccc(-c2nc(CS(=O)CC(=O)NCCC3=CCCCC3)c(C)o2)cc1 (stereo not drawn),0.225,9.63%,-4.36,77.1,79.6,0.475%,3.02
O=S(=O)(NCCCN1CCN(c2ccccc2F)CC1)c1cccc2cccnc12,-1.96,6.3%,-2.92,77.9,77.4,0.97%,5.43
COc1ccc(OCC(=O)Nc2cc(-c3nn4c(C)nnc4s3)ccc2C)cc1,0.16,0.525%,-1.72,106,94,0.755%,5.36
CCOC(=O)N1CCC(c2cc(=O)n3[nH]c(-c4ccccc4)cc3n2)CC1,2.9,-2.34%,-1.16,102,95.3,3.11%,9.15
Cn1c(=O)c2c(nc(OCc3ccccc3)n2C)n(C)c1=O,-2.8,-0.39%,3.09,100,98.3,-0.115%,0.26
O=C(NCC1OCCc2ccccc21)c1ccco1 (stereo not drawn),-13.7,-8.18%,-3.72,94.5,96.5,1.16%,6.11
Cn1cc(SCC(=O)Nc2ccc3c(c2)OCO3)c2ccccc21,-6.75,-9.39%,-2.72,100,92.9,1.69%,2.23
COc1ccc(-n2c(Cc3cccn3C)nnc2SCC(=O)N2CCCC2)cc1,11.1,49.5% (active),-0.77,96.1,98.5,0.04%,0.93
COc1ccccc1NC(=O)CSc1nnc(-c2ccccc2)o1,-16,-11%,-0.16,77.6,71.1,2.4%,1.53
CN1CCN(C(=O)C2CC(=O)N(c3ccc(F)c(Cl)c3)C2)CC1 (stereo not drawn),-6.12,-6.44%,-0.63,96,95.9,2.12%,3.12
Clc1ccc(OCc2nnc(-c3ccccc3Br)o2)c(Cl)c1,-11.4,-17%,-0.17,95.9,89.3,6% (active),14
CCn1c(/C=N/n2cnnc2)nc2ccccc21,-6.04,-5.67%,-0.75,96.8,92.8,1.56%,-0.99
CCC(C)NC(=O)c1cnc2n(c1=O)CCS2 (stereo not drawn),0.08,-1.8%,1.88,103,103,1.18%,1.25
COCn1c(-c2cccc(Br)c2)nc2ccccc21,-10.2,3.42%,-4.2,85.2,86.8,1.17%,3.8
Cc1ccc(NC(=O)NCCN2C(=O)C3C4C=CC(C4)C3C2=O)cc1 (stereo not drawn),-8.32,10.9%,-0.07,98,102,0.865%,1.04
CCOC(=O)C1CCN(C(=O)Cn2cc3c(n2)CCC(C)C3)CC1 (stereo not drawn),-5.55,-0.07%,0.98,97.6,95.6,1.87%,1.77
CCOC(=O)N1CCC(NC(=O)Cn2cc3c(n2)CCCCC3)CC1,-5.77,5.48%,1.03,108,98.6,-0.43%,0.41
Cc1ccc(-n2ncc3c(N4CCC5(CC4)OCCO5)ncnc32)c(C)c1,1.21,6.06%,-7.95,80.3,83.8,0.765%,-1.04
COc1cccc(N2CCN(C(=O)C3CCCN(S(=O)(=O)c4cnc[nH]4)C3)CC2)c1 (stereo not drawn),11.1,8.66%,0.99,97,93,-0.27%,-0.88
COc1ccc(-c2nc(CS(=O)CC(=O)NCc3cccnc3)c(C)o2)cc1 (stereo not drawn),2.57,-2.7%,-4.05,89.3,92.5,1.14%,1.62
c1ccc(-c2noc(CN3CCN(c4ccccc4)CC3)n2)cc1,-8.41,2.94%,-2.27,94.5,97.3,0.125%,3.29
CCOC(=O)C(C)c1nn(C)c(=O)c2ccccc12 (stereo not drawn),-3.15,-5.69%,-2.34,97.4,92.7,1.42%,1.72
Cn1c(NC(=O)c2cccs2)cc(=O)n(C)c1=O,7.14,0.885%,-1.55,107,95.5,0.13%,-1.35
Cc1ccc(C)c(N2CCN(C(=O)c3cc4ccccc4oc3=O)CC2)c1,-11.6,-15.9%,1.72,100,95.5,1.18%,3.38
CCOC(=O)c1cc(-c2nnc(-c3ccc(Cl)cc3)o2)c(C)nc1C,-16.3,-14.2%,-0.9,99.7,93.6,2.19%,2.13

SMILES,growth inhibition [1] [%],growth inhibition [2],viability increase [3] [%],viability [4] [%],viability [5] [%],inhibition [6],RAM network inhibition [7] [%]
Cc1cc(C)n(C(CC(=O)N2CCc3ccccc3C2)C(=O)O)n1 (stereo not drawn),-3.07,-0.04%,0.01,102,95.5,0%,5.81
CCOc1ccc(N(CC(=O)NCc2ccc(F)cc2)S(=O)(=O)c2c(C)noc2C)cc1,-15.6,-8.36%,-1.36,99.3,92.8,2.25%,2.84
CCOC(=O)N1CCN(C(=O)c2oc(=O)c3ccccc3c2-c2ccc(C)cc2)CC1,-8.36,-8.23%,1.15,96.2,102,1.23%,3.87
COCCN1C(=O)C(CC(=O)Nc2ccc(C(=O)O)cc2)SC1=Nc1ccccc1 (stereo not drawn),-12.5,-19.2%,-2.07,96.4,97.6,2.39%,2.48
Cc1oc2c(c(=O)c1C)C(=O)CC(c1ccccc1)C2 (stereo not drawn),-10.3,-15.9%,-3.41,88.5,91,0.115%,-1.15
CCOC(=O)c1c(C)oc2cc(Br)c(OC(=O)N3CCOCC3)cc12,-10.9,-3.17%,-0.62,88,88.8,0.13%,1.4
COc1ccc(-c2nc(CS(=O)CC(=O)NC3CCCc4ccccc43)c(C)o2)cc1OC (stereo not drawn),-8.29,3.54%,-2.94,84.5,90.9,1.64%,8.66
COc1ccccc1C(=O)n1nc(-c2cccnc2)nc1N,-10.2,-5.6%,-0.72,106,105,2.24%,0.59
Cc1occc1-c1nc(-c2ccccn2)no1,-14.3,3.22%,-4.5,71.2,67.7,0.16%,1.6
Cc1sc(NC(=O)c2cccs2)c(C(N)=O)c1C,-6.89,22.8%,-6.53,80.8,88.4,0.26%,-1.19
COc1ccc(Nc2ncnc3c2oc2ccccc23)cc1,-9.29,16.5%,-2.52,92.5,92,-0.035%,4.44
O=C(Nc1ccccc1)OCCOc1ccccc1,-9.16,4.62%,2.54,91.7,100,2.92%,1.95
Cc1ccc(NC(=O)c2ccco2)cc1C,4.04,0.435%,-3.07,95.5,90.5,0.665%,0.93
CCOc1ccc(NC(=O)N(CCN(C)C)C(C)c2ccncc2)cc1 (stereo not drawn),2.97,4.26%,-1.59,85.6,90.2,1.05%,1.38
CNc1oc(-c2ccccc2)nc1C#N,1.34,21.3%,2.14,101,102,-0.58%,5.84
CSC1=C(C#N)C(c2ccc(C(C)C)cc2)CC(=O)N1 (stereo not drawn),-4.75,-18.3%,0.04,99.6,91,2%,1.87
COc1ccccc1NC(=O)Cc1noc(CSc2nnc(C)s2)n1,-3.75,0.765%,-2.11,97.2,97.6,0.43%,5.03
CC1CN(C2CC(C)(C)NC(C)(C)C2)CCC1=O (stereo not drawn),-5.84,-0.43%,1.05,96.7,100,-0.505%,5.32
O=C(CN1C(=O)CSc2ncccc21)N1CCOCC1,7,-0.87%,-0.22,97.9,101,-0.115%,7.38
CCOCCCNC(=O)c1cn(CC(C)C)c(=O)c2cc(OC)c(OC)cc12,-22.4,-25.7%,-2.7,98.5,97.9,0.375%,4.93
Cc1ccc(NC(=O)c2cnc3scc(C)n3c2=O)c(C)c1,-4.27,-12.6%,-3.97,106,96.5,-0.14%,1.14
Brc1ccccc1Cn1c(-c2cncs2)nc2ccccc21,-8.58,25.2%,-3.44,79.2,73.9,0.68%,3.2
Cc1nc(N2CCN(C(=O)c3ccco3)CC2)c2c3c(sc2n1)CCC3,-10.5,5.55%,-1.12,79.8,83,1.16%,5
Cn1c(CCNC(=O)c2ccc(F)cc2)nc2ccccc21,0.71,-11%,2.04,105,99.7,1.2%,4.26
